Assay [1] deals with Rattus norvegicus. The assay is described as follows: Antianaphylactic activity in po dosed male Sprague-Dawley rat assessed as inhibition of egg albumin/Bordetella pertussis-induced passive cutaneous anaphylaxis reaction. Type of assay: functional. The following applies: read-out: ID50 (the source's name). The method, boiled down:
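Homologous rat PCA used 72-h skin sensitization with fourfold-diluted anti-egg albumin serum, raised with B. pertussis adjuvant, in 8-week rats (~280 g). Drug was suspended in 3% gum arabic and given orally 5 min before iv challenge with egg albumin 5 mg plus Evans blue 10 mg. Dye-leakage area (mm2) was measured after 30 min. ID50 by least squares on log dose vs area, with 95% confidence limits.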

The test system of assay [2] is Rattus norvegicus. The assay can be described thus: Antianaphylactic activity in iv dosed male Sprague-Dawley rat assessed as inhibition of egg albumin/Bordetella pertussis-induced passive cutaneous anaphylaxis reaction. The following applies: read-out: ID50 (the source's name). Type of assay: functional. In outline: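 Sera from rats sensitized with im egg albumin plus ip sterilized B. pertussis (collected day 12) were diluted fourfold and injected intradermally into dorsal skin of 8-week rats (~280 g). At 72 h, rats received iv egg albumin 5 mg plus Evans blue 10 mg. Drug in saline or PEG 400 was given iv immediately before challenge. Dye-leakage area (mm2) was read at 30 min. ID50 by least squares on log dose, with 95% confidence limits.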

The values below come from ChEMBL document CHEMBL3228044, “Studies on antianaphylactic agents. 6. Synthesis of some metabolites of 6-ethyl-3-(1H-tetrazol-5-yl)chromone and their analogues” (1979).

For the compound `CC(=O)OC(C)c1ccc2occ(-c3nnn[nH]3)c(=O)c2c1` (stereo not given), the ED50 with Rattus norvegicus [1] was greater than 20 mg/kg.

Regarding `O=C([O-])c1cc(=O)c2c(OCC(O)COc3cccc4oc(C(=O)[O-])cc(=O)c34)cccc2o1.[Na+].[Na+]` [CROMOLYN SODIUM], the ED50 in the assay with Rattus norvegicus [2] is 1.33 mg/kg; with Rattus norvegicus [1], greater than 100 mg/kg.

`O=C(O)Cc1ccc(O)c(C(=O)O)c1`: in the assay on Rattus norvegicus [2], the ED50 was greater than 20 mg/kg.

Take `CCC(=O)c1ccc2occ(-c3nnn[nH]3)c(=O)c2c1`: the ED50 with Rattus norvegicus [2] amounted to 0.29 mg/kg.

Regarding `CCc1ccc2occ(-c3nnnn3[C@@H]3O[C@H](C(=O)[O-])[C@@H](O)[C@H](O)[C@H]3O)c(=O)c2c1.[Na+]`, in the assay with Rattus norvegicus [2], the ED50 is greater than 20 mg/kg.

As to `O=c1c(-c2nnn[nH]2)coc2ccc(CCO)cc12`, the values for the ED50 with Rattus norvegicus [2] and in the assay with Rattus norvegicus [1] were 0.21 mg/kg and greater than 20 mg/kg, respectively.

Turning to `O=c1c(-c2nnn[nH]2)coc2ccc(C(O)CO)cc12` (stereo not given), the results for the ED50 in the assay with Rattus norvegicus [2] and in the assay on Rattus norvegicus [1] were 0.57 mg/kg and greater than 20 mg/kg, respectively.

For the compound `C=Cc1ccc2occ(-c3nnn[nH]3)c(=O)c2c1`, the ED50 in the assay with Rattus norvegicus [2] amounted to 0.49 mg/kg.

With `O=c1c(-c2nnn[nH]2)coc2ccc(CO)cc12`, in the assay on Rattus norvegicus [2], the ED50 came out at 0.34 mg/kg.

Turning to `CC(O)c1ccc2occ(-c3nnn[nH]3)c(=O)c2c1` (stereo not given), the values for the ED50 in the assay with Rattus norvegicus [2] and with Rattus norvegicus [1] were 0.56 mg/kg and 13.4 mg/kg, respectively.

As for `CC(C)(O)c1ccc2occ(-c3nnn[nH]3)c(=O)c2c1`, in the assay with Rattus norvegicus [2], the ED50 amounted to 1.13 mg/kg.

Turning to `CCCC(O)c1ccc2occ(-c3nnn[nH]3)c(=O)c2c1` (stereo not given), in the assay on Rattus norvegicus [2], the ED50 came to 1.07 mg/kg.

Consider `CCC(O)c1ccc2occ(-c3nnn[nH]3)c(=O)c2c1` (stereo not given), for which the figures for the ED50 in the assay with Rattus norvegicus [2] and in the assay on Rattus norvegicus [1] were 0.3 mg/kg and greater than 20 mg/kg, respectively.

For the compound `CCc1ccc2occ(-c3nnn[nH]3)c(=O)c2c1`, the ED50 in the assay on Rattus norvegicus [2] amounted to 0.25 mg/kg; in the assay on Rattus norvegicus [1] it was 5.9 mg/kg.

Take `CCc1ccc(O)c(C(=O)O)c1`: the ED50 in the assay with Rattus norvegicus [2] was greater than 20 mg/kg.

Turning to `O=Cc1ccc2occ(-c3nnn[nH]3)c(=O)c2c1`, the figures for the ED50 in the assay on Rattus norvegicus [2] and in the assay on Rattus norvegicus [1] were 1.1 mg/kg and greater than 20 mg/kg, respectively.

On to `CC(=O)c1ccc2occ(-c3nnn[nH]3)c(=O)c2c1`, for which the ED50 in the assay on Rattus norvegicus [2] worked out at 0.24 mg/kg; with Rattus norvegicus [1], 6.6 mg/kg.
